In brackets after ≈: the same amount, converted by molar mass.
Legend:
[1] = test system: Mycobacterium avium complex sp.; test: Antimycobacterial activity against Mycobacterium avium complex CIT19/06 clinical isolate after 5 days by Alamar Blue assay; format: functional; details: CIT19/06, 120 h
Mycobacterium avium = test: Antimycobacterial activity against Mycobacterium avium subsp. paratuberculosis CIT03 clinical isolate after 11 days by Alamar Blue assay; format: functional; details: CIT03, 264 h
L6 = test: Cytotoxicity against rat L6 cells after 70 hrs by Alamar Blue-based assay; format: cell-based; details: L6, 70 h
Summary of the method: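 Rat skeletal myoblast L-6 cells, 4000 per well, in RPMI 1640 with 10% FBS and L-glutamine. Eleven 3-fold serial dilutions spanning 100 to 0.002 were tested for 70 h. Alamar Blue was then added for 2 h and fluorescence read at ex 536 / em 588 nm. IC50 came from linear regression of sigmoid curves, averaged over two replicate experiments, with podophyllotoxin as control.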

[2] = test system: Mycobacterium tuberculosis; test: Antimycobacterial activity against Mycobacterium tuberculosis H37Ra ATCC 25177 after 7 days by Alamar Blue assay; format: functional; details: H37Ra ATCC 25177, 168 h
Summary of the method: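 Log-phase culture washed and resuspended in supplemented Middlebrook 7H9GC broth, adjusted to McFarland No. 1, then diluted 1:20. Equal volumes of culture and DMSO-prepared compound dilutions were tested in duplicate for 7 days. 10% AlamarBlue was added, with 570/600 nm readings for background and after 24 h reincubation. Blue meant no growth, pink meant growth. MIC was the lowest concentration without visible growth.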

| Compound | MIC [1] | MIC (Mycobacterium avium) | IC50 (L6) | MIC [2] |
| --- | --- | --- | --- | --- |
| COc1cc(NC(C)CCCNC(=O)NCCCC(C)Nc2cc(OC)cc3cccnc23)c2ncccc2c1 (stereo not drawn) | 256 µg/mL (≈ 470 µM) | 128 µg/mL (≈ 235 µM) | > 100 µg/mL | 128 µg/mL (≈ 235 µM) |
| COc1cc(NC(C)CCCNC(=O)/C=C/c2ccccc2)c2ncccc2c1 (stereo not drawn) | 32 µg/mL (≈ 82.2 µM) | 16 µg/mL (≈ 41.1 µM) | – | 16 µg/mL (≈ 41.1 µM) |
| COc1cc(NC(C)CCCNC(=O)/C=C/c2ccc(Cl)cc2)c2ncccc2c1 (stereo not drawn) | 128 µg/mL (≈ 302 µM) | 64 µg/mL (≈ 151 µM) | – | 64 µg/mL (≈ 151 µM) |
| COc1ccc(/C(=N/NC(=O)NNC(=O)NCCCC(C)Nc2cc(OC)cc3cccnc23)c2ccccc2)cc1 (stereo not drawn) | 16 µg/mL (≈ 28.1 µM) | 4 µg/mL (≈ 7.02 µM) | – | 2 µg/mL (≈ 3.51 µM) |
| COc1cc(NC(C)CCCNC(=O)NNC(=O)N(C)C(c2ccccc2)c2ccccc2)c2ncccc2c1 (stereo not drawn) | 64 µg/mL (≈ 118 µM) | 64 µg/mL (≈ 118 µM) | – | 64 µg/mL (≈ 118 µM) |
| COc1cc(NC(C)CCCNC(=O)NNC(=O)NCCCC(C)Nc2cc(OC)cc3cccnc23)c2ncccc2c1 (stereo not drawn) | 16 µg/mL (≈ 26.5 µM) | 4 µg/mL (≈ 6.64 µM) | – | 2 µg/mL (≈ 3.32 µM) |
| COc1cc(NC(C)CCCNC(=O)NNC(=O)Nc2ccc(Cl)c(C(F)(F)F)c2)c2ncccc2c1 (stereo not drawn) | 2 µg/mL (≈ 3.71 µM) | 2 µg/mL (≈ 3.71 µM) | 30 µg/mL (≈ 55.7 µM) | 2 µg/mL (≈ 3.71 µM) |
| COc1cc(NC(C)CCCNC(=O)NNC(=O)NCCCO)c2ncccc2c1 (stereo not drawn) | 256 µg/mL (≈ 612 µM) | 256 µg/mL (≈ 612 µM) | – | 256 µg/mL (≈ 612 µM) |
| COc1cc(NC(C)CCCNC(=O)NNC(=O)NCCCCCO)c2ncccc2c1 (stereo not drawn) | 256 µg/mL (≈ 573 µM) | 256 µg/mL (≈ 573 µM) | – | 256 µg/mL (≈ 573 µM) |
| COc1cc(NC(C)CCCNC(=O)NNC(=O)N(CCO)CCO)c2ncccc2c1 (stereo not drawn) | 256 µg/mL (≈ 571 µM) | 256 µg/mL (≈ 571 µM) | – | 256 µg/mL (≈ 571 µM) |
| COc1cc(NC(C)CCCNC(=O)N(C)C(c2ccccc2)c2ccccc2)c2ncccc2c1 (stereo not drawn) | 128 µg/mL (≈ 265 µM) | 128 µg/mL (≈ 265 µM) | 80.5 µg/mL (≈ 167 µM) | 128 µg/mL (≈ 265 µM) |
| COc1cc(NC(C)CCCNC(=O)NC(c2ccccc2)c2ccc(Cl)cc2)c2ncccc2c1 (stereo not drawn) | 128 µg/mL (≈ 254 µM) | 128 µg/mL (≈ 254 µM) | – | 128 µg/mL (≈ 254 µM) |
| COc1ccc(/C(=N/NC(=O)NCCCC(C)Nc2cc(OC)cc3cccnc23)c2ccccc2)cc1 (stereo not drawn) | 256 µg/mL (≈ 500 µM) | 128 µg/mL (≈ 250 µM) | > 100 µg/mL | 128 µg/mL (≈ 250 µM) |
| COc1ccc(C(=NNC(=O)NCCCC(C)Nc2cc(OC)cc3cccnc23)c2ccc(OC)cc2)cc1 (stereo not drawn) | 256 µg/mL (≈ 473 µM) | 128 µg/mL (≈ 236 µM) | > 100 µg/mL | 128 µg/mL (≈ 236 µM) |
| COc1cc(NC(C)CCCNC(=O)Nc2ccc(Cl)c(C(F)(F)F)c2)c2ncccc2c1 (stereo not drawn) | 16 µg/mL (≈ 33.3 µM) | 16 µg/mL (≈ 33.3 µM) | – | 16 µg/mL (≈ 33.3 µM) |
| COc1cc(NC(C)CCCNC(=O)NN)c2ncccc2c1 (stereo not drawn) | 32 µg/mL (≈ 101 µM) | 32 µg/mL (≈ 101 µM) | – | 32 µg/mL (≈ 101 µM) |
| COc1cc(NC(C)CCCNC(=O)Nc2cccc(C(F)(F)F)c2)c2ncccc2c1 (stereo not drawn) | 2 µg/mL (≈ 4.48 µM) | 2 µg/mL (≈ 4.48 µM) | 150 µg/mL (≈ 336 µM) | 2 µg/mL (≈ 4.48 µM) |
| COc1cc(NC(C)CCCNC(=O)Nc2ccc(O)cc2)c2ncccc2c1 (stereo not drawn) | 256 µg/mL (≈ 649 µM) | 128 µg/mL (≈ 324 µM) | 14.8 µg/mL (≈ 37.5 µM) | 128 µg/mL (≈ 324 µM) |
| COc1cc(NC(C)CCCNC(=O)NNC(=O)Nc2cccc(O)c2)c2ncccc2c1 (stereo not drawn) | 256 µg/mL (≈ 566 µM) | 128 µg/mL (≈ 283 µM) | – | 128 µg/mL (≈ 283 µM) |
| COc1cc(NC(C)CCCNC(=O)NNC(=O)Nc2cccc(Cl)c2)c2ncccc2c1 (stereo not drawn) | 256 µg/mL (≈ 544 µM) | 128 µg/mL (≈ 272 µM) | – | 128 µg/mL (≈ 272 µM) |
| COc1cc(NC(C)CCCNC(=O)Nc2cccc(Cl)c2)c2ncccc2c1 (stereo not drawn) | 16 µg/mL (≈ 38.7 µM) | 16 µg/mL (≈ 38.7 µM) | 10 µg/mL (≈ 24.2 µM) | 16 µg/mL (≈ 38.7 µM) |
| COc1cc(NC(C)CCCNC(=O)NNC(=O)Nc2cccc(F)c2)c2ncccc2c1 (stereo not drawn) | 256 µg/mL (≈ 563 µM) | 128 µg/mL (≈ 282 µM) | – | 128 µg/mL (≈ 282 µM) |
| COc1cc(NC(C)CCCNC(=O)Nc2cccc(O)c2)c2ncccc2c1 (stereo not drawn) | 16 µg/mL (≈ 40.6 µM) | 16 µg/mL (≈ 40.6 µM) | 38 µg/mL (≈ 96.3 µM) | 8 µg/mL (≈ 20.3 µM) |

| Compound | MIC [1] | MIC (Mycobacterium avium) | IC50 (L6) | MIC [2] |
| --- | --- | --- | --- | --- |
| COc1cc(NC(C)CCCNC(=O)Nc2cccc(F)c2)c2ncccc2c1 (stereo not drawn) | 8 µg/mL (≈ 20.2 µM) | 4 µg/mL (≈ 10.1 µM) | 9.18 µg/mL (≈ 23.2 µM) | 2 µg/mL (≈ 5.04 µM) |
| COc1cc(NC(C)CCCNC(=O)NNC(=O)Nc2ccc(O)cc2)c2ncccc2c1 (stereo not drawn) | 256 µg/mL (≈ 566 µM) | 128 µg/mL (≈ 283 µM) | – | 128 µg/mL (≈ 283 µM) |
| COc1cc(NC(C)CCCNC(=O)NNC(=O)Nc2cccc(C(F)(F)F)c2)c2ncccc2c1 (stereo not drawn) | 128 µg/mL (≈ 254 µM) | 128 µg/mL (≈ 254 µM) | – | 128 µg/mL (≈ 254 µM) |
| COc1cc(NC(C)CCCNC(=O)Nc2ccc(F)cc2)c2ncccc2c1 (stereo not drawn) | 16 µg/mL (≈ 40.4 µM) | 16 µg/mL (≈ 40.4 µM) | 9.3 µg/mL (≈ 23.5 µM) | 8 µg/mL (≈ 20.2 µM) |
| COc1cc(NC(C)CCCNC(=O)Nc2ccc(Cl)cc2)c2ncccc2c1 (stereo not drawn) | 64 µg/mL (≈ 155 µM) | 32 µg/mL (≈ 77.5 µM) | – | 16 µg/mL (≈ 38.7 µM) |
| COc1cc(NC(C)CCCNC(=O)/C=C/c2ccc(OC)c(OC)c2)c2ncccc2c1 (stereo not drawn) | 256 µg/mL (≈ 569 µM) | 128 µg/mL (≈ 285 µM) | > 100 µg/mL | 128 µg/mL (≈ 285 µM) |
| COc1cc(NC(C)CCCNC(=O)NNC(=O)NCCc2ccccc2)c2ncccc2c1 (stereo not drawn) | 256 µg/mL (≈ 551 µM) | 128 µg/mL (≈ 276 µM) | – | 128 µg/mL (≈ 276 µM) |
| COc1cc(NC(C)CCCNC(=O)/C=C/c2cccc(C(F)(F)F)c2)c2ncccc2c1 (stereo not drawn) | 128 µg/mL (≈ 280 µM) | 32 µg/mL (≈ 69.9 µM) | – | 32 µg/mL (≈ 69.9 µM) |
| COc1cc(NC(C)CCCNC(=O)NNC(=O)NCc2ccccc2)c2ncccc2c1 (stereo not drawn) | 256 µg/mL (≈ 568 µM) | 128 µg/mL (≈ 284 µM) | – | 128 µg/mL (≈ 284 µM) |
| COc1cc(NC(C)CCCNC(=O)/C=C/c2ccc(C(F)(F)F)cc2)c2ncccc2c1 (stereo not drawn) | 128 µg/mL (≈ 280 µM) | 64 µg/mL (≈ 140 µM) | – | 32 µg/mL (≈ 69.9 µM) |
| COc1cc(NC(C)CCCNC(=O)/C=C/c2cc(OC)c(OC)c(OC)c2)c2ncccc2c1 (stereo not drawn) | 256 µg/mL (≈ 534 µM) | 256 µg/mL (≈ 534 µM) | > 100 µg/mL | 256 µg/mL (≈ 534 µM) |
| COc1cc(NC(C)CCCNC(=O)/C=C/c2ccccc2F)c2ncccc2c1 (stereo not drawn) | 128 µg/mL (≈ 314 µM) | 64 µg/mL (≈ 157 µM) | 1.5 µg/mL (≈ 3.68 µM) | 32 µg/mL (≈ 78.5 µM) |
| COc1cc(NC(C)CCCNC(=O)/C=C/c2ccc3c(c2)OCO3)c2ncccc2c1 (stereo not drawn) | 64 µg/mL (≈ 148 µM) | 64 µg/mL (≈ 148 µM) | – | 64 µg/mL (≈ 148 µM) |
| COc1cc(NC(C)CCCNC(=O)NC2CCCCC2)c2ncccc2c1 (stereo not drawn) | 32 µg/mL (≈ 83.2 µM) | 16 µg/mL (≈ 41.6 µM) | – | 16 µg/mL (≈ 41.6 µM) |
| COc1cc(NC(C)CCCNC(=O)NC2CCCC2)c2ncccc2c1 (stereo not drawn) | 32 µg/mL (≈ 86.4 µM) | 16 µg/mL (≈ 43.2 µM) | – | 16 µg/mL (≈ 43.2 µM) |
| COc1cc(NC(C)CCCNC(=O)NCc2ccncc2)c2ncccc2c1 (stereo not drawn) | 32 µg/mL (≈ 81.3 µM) | 32 µg/mL (≈ 81.3 µM) | – | 32 µg/mL (≈ 81.3 µM) |
| COc1cc(NC(C)CCCNC(=O)NCCO)c2ncccc2c1 (stereo not drawn) | 64 µg/mL (≈ 185 µM) | 64 µg/mL (≈ 185 µM) | – | 32 µg/mL (≈ 92.4 µM) |
| COc1cc(NC(C)CCCNC(=O)NCCCO)c2ncccc2c1 (stereo not drawn) | 64 µg/mL (≈ 178 µM) | 64 µg/mL (≈ 178 µM) | – | 64 µg/mL (≈ 178 µM) |
| O=C(O)c1cn(C2CC2)c2cc(N3CCNCC3)c(F)cc2c1=O [CIPROFLOXACIN] | – | – | – | 16 µg/mL (≈ 48.3 µM) |
| NNC(=O)c1ccncc1 [ISONIAZID] | > 256 µg/mL | > 256 µg/mL | – | 5 µg/mL (≈ 36.5 µM) |
| COc1cc([C@@H]2c3cc4c(cc3[C@H](O)[C@H]3COC(=O)[C@H]23)OCO4)cc(OC)c1OC [PODOFILOX] | – | – | 0.007 µg/mL (≈ 0.0169 µM) | – |
| COc1cc(NC(C)CCCN)c2ncccc2c1.O=P(O)(O)O.O=P(O)(O)O (stereo not drawn) [PRIMAQUINE PHOSPHATE] | 32 µg/mL | 32 µg/mL | – | 32 µg/mL |
| CO[C@H]1/C=C/O[C@@]2(C)Oc3c(C)c(O)c4c(O)c(c(/C=N/N5CCN(C)CC5)c(O)c4c3C2=O)NC(=O)/C(C)=C\C=C\[C@H](C)[C@H](O)[C@@H](C)[C@@H](O)[C@@H](C)[C@H](OC(C)=O)[C@@H]1C [RIFAMPIN] | 30 µg/mL (≈ 36.5 µM) | 90 µg/mL (≈ 109 µM) | – | 8 µg/mL (≈ 9.72 µM) |
